Assays:
CCRF-CEM [1] = experiment: Antiproliferative activity against human CCRF-CEM cells after 48 hrs by MTT assay; format: functional, cell-based
How it was run: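 CCRF-CEM cells in RPMI 1640 with 10% FBS, penicillin/streptomycin, 37 °C, 5% CO2, seeded at 2 × 10⁵ cells/mL. Compounds added at various concentrations, each in quintuplicate, for 48 h. Growth read by MTT. IC50 taken as the concentration giving 50% growth inhibition.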

K562 = experiment: Antiproliferative activity against human K-562 cells by MTT assay; format: functional, cell-based
How it was run: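 K562 cells seeded at 2 × 10⁵ cells/mL. Compound added at various concentrations in quintuplicate, then incubated. Viability read by MTT. IC50 is the concentration inhibiting growth by 50%.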

CCRF-CEM [2] = experiment: Induction of early stage apoptosis in human CCRF-CEM cells at 2.5 uM after 48 hrs by annexin V-FITC/propidium iodide staining relative to control; format: functional
How it was run: (§1)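 CCRF-CEM cells treated with compound at 1.0, 2.5 or 5 μM for 48 h, alongside untreated controls. Stained with annexin V-FITC/PI kit and analysed by flow cytometry, 488 nm laser. Early apoptosis counted as annexin V+/PI−; late apoptosis or necrosis as double positive.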

CCRF-CEM [3] = experiment: Induction of late stage apoptosis in human CCRF-CEM cells at 1 uM after 48 hrs by annexin V-FITC/propidium iodide staining relative to control; format: functional; how it was run: as §1
CCRF-CEM [4] = experiment: Induction of late stage apoptosis in human CCRF-CEM cells at 5 uM after 48 hrs by annexin V-FITC/propidium iodide staining relative to control; format: functional; how it was run: as §1
CCRF-CEM [5] = experiment: Induction of late stage apoptosis in human CCRF-CEM cells at 2.5 uM after 48 hrs by annexin V-FITC/propidium iodide staining relative to control; format: functional; how it was run: as §1
CCRF-CEM [6] = experiment: Induction of early stage apoptosis in human CCRF-CEM cells at 1 uM after 48 hrs by annexin V-FITC/propidium iodide staining relative to control; format: functional; how it was run: as §1
CCRF-CEM [7] = experiment: Induction of apoptosis in human CCRF-CEM cells assessed as accumulation at sub-G0 phase after 24 hrs by flow cytometry; format: functional, cell-based
How it was run: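 CCRF-CEM cells exposed to compound at 0.5, 1.0 or 2.5 μM for 24 h at 37 °C, alongside untreated controls. Cells washed twice in PBS, fixed in ice-cold 70% ethanol at 4 °C for 1–2 h, then stained with propidium iodide. Sub-diploid (sub-G0) DNA peak measured by flow cytometry, 488 nm argon laser.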

HL-60 = experiment: Antiproliferative activity against human HL-60 cells by MTT assay; format: functional, cell-based
How it was run: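 HL60 cells in RPMI 1640 with 10% FBS, penicillin/streptomycin, 37 °C, 5% CO2, seeded at 2 × 10⁵ cells/mL. Compound added at various concentrations in quintuplicate, then incubated. Viability read by MTT. IC50 is the concentration giving 50% growth inhibition.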

CCRF-CEM [8] = experiment: Induction of early stage apoptosis in human CCRF-CEM cells at 5 uM after 48 hrs by annexin V-FITC/propidium iodide staining relative to control; format: functional; how it was run: as §1

| Structure (SMILES) | IC50 (CCRF-CEM [1]) | further results |
| --- | --- | --- |
| CCCOc1cc(Cn2c3ccccc3c(=O)c3ccccc32)cc(OCCC)c1 | 39.1 µM | – |
| O=c1c2ccccc2n(Cc2cccc(C(F)(F)F)c2)c2ccccc12 | 36 µM | – |
| O=c1c2ccccc2n(Cc2cc(OCc3ccccc3)cc(OCc3ccccc3)c2)c2ccccc12 | > 100 µM | – |
| COc1cc(Cn2c3ccccc3c(=O)c3ccccc32)cc(OC)c1OC | 1.5 µM | – |
| COc1ccc(Cn2c3ccccc3c(=O)c3ccccc32)cc1 | > 100 µM | – |
| O=c1c2ccccc2[nH]c2ccccc12 [ACRIDONE] | > 100 µM | – |
| Cc1cccc(Cn2c3ccccc3c(=O)c3ccccc32)c1 | 8.8 µM | – |
| CCCCOc1cc(Cn2c3ccccc3c(=O)c3ccccc32)cc(OCCCC)c1 | > 100 µM | – |
| O=c1c2ccccc2n(Cc2ccccc2)c2ccccc12 | 52 µM | – |
| COc1cc(Cn2c3ccccc3c(=O)c3ccccc32)cc(OC)c1 | 0.7 µM | IC50 (K562): 11.4 µM; Activity (CCRF-CEM [2]): 27.4%; Activity (CCRF-CEM [3]): 10%; Activity (CCRF-CEM [4]): 41.6%; Activity (CCRF-CEM [5]): 33.6%; Activity (CCRF-CEM [6]): 9.5%; Activity (CCRF-CEM [7]): Dose-dependent effect; IC50 (HL-60): 0.6 µM; Activity (CCRF-CEM [8]): 21.7% |
| COc1cccc(Cn2c3ccccc3c(=O)c3ccccc32)c1 | > 100 µM | – |
| O=c1c2ccccc2n(Cc2cccc(F)c2)c2ccccc12 | 62 µM | – |
| COc1cc(CN2CCC(=O)CC2)cc(OC)c1OC | > 100 µM | – |
| CCOc1cc(Cn2c3ccccc3c(=O)c3ccccc32)cc(OCC)c1 | 6.7 µM | – |

From ChEMBL document CHEMBL1158185, “Synthesis and potent antileukemic activities of 10-benzyl-9(10H)-acridinones” (Bioorg Med Chem, 2008)
